Assay results as given in ChEMBL document CHEMBL3232882, “N-Acyl-phosphoramidates as potential novel form of gemcitabine prodrugs” (Bioorg Med Chem, 2014).
The source made the active and inactive calls. The rule behind the calls is not given here.

What was measured:
Thermococcus sp. 9oN-7 [1] = assay: Inhibition of Thermococcus sp. 9oN-7 therminator DNA polymerase assessed as single base extended product level after 1 hr by single base extension reaction based electrophoresis method; design: concentration or dose not given beside the values
[2] = Inhibition of Escherichia coli DNA polymerase 1 with 3' to 5'-exonucleolytic activity using dCTP as substrate assessed as single base extension reaction after 2 hrs
Procedure, shortened: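 Compound (0.4–2.0 mM; 1- to 5-fold over dCTP) added together with 0.4 mM dCTP in 0.05 M Tris-HCl pH 8.0, 5 mM MgCl2, 1 mM DTT, 2 h at 37 °C. The n+1 product was quantified after 20% PAGE/7 M urea and autoradiography; EC50 is the concentration giving 50% inhibition.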

HeLa [3] = assay: Cytotoxicity against human HeLa cells assessed as reduction of cell survival after 72 hrs by MTT assay; assay type: functional, cell-based
Procedure, shortened: (§1)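 HeLa seeded at 7×10^3 and CFPAC at 10^4 per well in RPMI 1640 with 10% FCS under 5% CO2. After 24 h, exposure to compounds (aqueous 100 mM stock; final 1 mM to 1×10^-6 mM) for 72 or 96 h. MTT 2 h, formazan dissolved in 20% SDS/50% DMF pH 4.7, A570/650. Untreated cells = 100%; IC50 from dose-response curves, 2 independent experiments in triplicate.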

Escherichia coli = assay: Activity of Escherichia coli DNA polymerase 1 without 3' to 5'-exonucleolytic activity after 2 hrs by single base extension reaction based electrophoresis method
Procedure, shortened: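 Test compound with KF+ or KF- (1U) in 0.05 M Tris-HCl pH 8.0, 5 mM MgCl2, 1 mM DTT, 2 h at 37 °C, then heat-denatured. Read-out was 20% PAGE/7 M urea, autoradiography and quantitation of n+1 product; dCTP reaction served as control.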

Thermococcus sp. 9oN-7 [4] = assay: Activity of Thermococcus sp. 9oN-7 therminator DNA polymerase after 2 hrs by single base extension reaction based electrophoresis method
HUVEC = assay: Cytotoxicity against HUVEC assessed as cell after 48 hrs by MTT assay; assay type: cell-based; details: Homo sapiens
Procedure, shortened: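 HUVEC (from fresh umbilical cords, gelatin-coated dishes, RPMI 1640 with 20% FBS, heparin, ECGF) and K562 (RPMI 1640, 10% FCS) were seeded at 7×10^3 per well. After 24 h, exposure for 48 h to compounds from 100 mM aqueous stock, final 1 mM down to 1×10^-6 mM. MTT read at 570/650 nm; untreated = 100%; IC50 from dose-response curves, mean of 2 experiments in triplicate.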

[5] = target: HINT1 (adenosine 5'-monophosphoramidase) (Homo sapiens, UniProt P49773); assay: Stability in human HeLa cell lysate assessed as HINT-1-mediated phosphoramidase activity by measuring compound remaining at 1 mM after 22 hrs by RP-HPLC analysis relative to control; assay type: ADME, cell-based; details: read-out: Stability
HINT1 (adenosine 5'-monophosphoramidase), sequence (P49773 whole entry): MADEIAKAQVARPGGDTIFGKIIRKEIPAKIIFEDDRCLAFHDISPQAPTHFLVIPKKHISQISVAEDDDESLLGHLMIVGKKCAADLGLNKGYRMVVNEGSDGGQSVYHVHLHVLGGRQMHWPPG
Procedure, shortened: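 HeLa lysate from confluent cells, sonicated in PBS with protease inhibitors. Substrate 1 mM in 20 mM Na-HEPES pH 7.2, 0.5 mM MgCl2, 22 h at 37 °C. Ice-quenched, heat-denatured, centrifuged. C18 RP-HPLC (acetonitrile 0–8% in 0.1 M TEAB pH 7.4) at 260 nm; intact substrate quantified by peak integration; mean ± SE of at least duplicate.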

HeLa [6] = assay: Cytotoxicity against human HeLa cells assessed as reduction of cell survival after 96 hrs by MTT assay; assay type: functional, cell-based
Procedure, shortened: as §1

[7] = Stability of the compound in ammonium acetate buffer at 20 mM at pH 3 to 11 after 2 to 24 hrs by RP-HPLC analysis; assay type: physicochemical; details: pH 3, 20000 µM
Procedure, shortened: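 Compounds at 20 mM in 0.1 M ammonium acetate buffered solutions, pH 3–11, kept at room temperature; sampled at 2, 8 and 24 h and monitored by RP-HPLC on a C18 column.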

Compound | Activity (Thermococcus sp. 9oN-7 [1]) [%] | EC50 [2] [µM] | IC50 (HeLa [3]) [µM] | Activity (Escherichia coli) | Activity (Thermococcus sp. 9oN-7 [4]) | IC50 (HUVEC) [µM] | remaining at 22 h, 1000 µM [5] [%] | IC50 (HeLa [6]) [µM] | Stability [7]
CC(=O)NP(=O)(S)OC[C@H]1O[C@@H](n2ccc(N)nc2=O)C(F)(F)[C@@H]1O (stereo partly specified) | 100 | > 2000 | > 1000 | inactive | inactive | > 1000 | 100 | 700 | Stable
Nc1ccn([C@@H]2O[C@H](COP(=O)(O)NC(=O)c3cccnc3)[C@@H](O)C2(F)F)c(=O)n1 | 100 | 750 | 10 | inactive | inactive | 50 | 95.5 | 1.4 | Stable
CC(=O)NP(=O)(O)OC[C@H]1O[C@@H](n2ccc(N)nc2=O)C(F)(F)[C@@H]1O | 100 | 710 | 15 | inactive | inactive | 0.09 | 94.1 | 1 | Stable
Nc1ccn([C@@H]2O[C@H](COP(=O)(S)NC(=O)c3cccnc3)[C@@H](O)C2(F)F)c(=O)n1 (stereo partly specified) | 100 | 280 | > 1000 | inactive | inactive | > 1000 | 100 | 500 | Stable
